Reference: ChEMBL document CHEMBL3784931, “Synthesis and evaluation of novel angiotensin II receptor 1 antagonists as anti-hypertension drugs” (Bioorg Med Chem, 2016)
The source made the active and inactive calls. The rule behind the calls is not given here.

Key:
[1] = target: T1, Type-1 angiotensin II receptor A (Rattus norvegicus, UniProt P25095); assay: Displacement of [125I]-Ang II from Angiotensin 2 type-1A receptor in rat vascular smooth muscle cells after 150 mins by gamma counting method
T1 sequence (P25095 whole entry): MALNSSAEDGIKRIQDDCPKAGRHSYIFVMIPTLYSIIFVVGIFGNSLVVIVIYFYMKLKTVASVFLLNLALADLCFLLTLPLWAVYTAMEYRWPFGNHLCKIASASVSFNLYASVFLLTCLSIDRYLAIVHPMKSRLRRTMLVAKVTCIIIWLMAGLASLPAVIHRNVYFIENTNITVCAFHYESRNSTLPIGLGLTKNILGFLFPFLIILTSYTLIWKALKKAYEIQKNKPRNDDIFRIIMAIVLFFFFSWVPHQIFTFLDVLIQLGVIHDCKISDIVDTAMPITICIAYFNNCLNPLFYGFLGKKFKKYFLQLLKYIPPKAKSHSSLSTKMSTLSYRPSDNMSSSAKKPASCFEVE
Procedure, shortened: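 Rat vascular smooth muscle cells (passages 3–6) were seeded at 10⁶ cells/well and grown at 37 °C in 5% CO₂. Nonspecific binding was taken with 1 µM Ang II. Cells were washed three times, lysed 10 min in 0.1 M NaOH, and bound radioactivity was gamma counted.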

[2] = test system: Rattus norvegicus; assay: Antihypertensive activity in spontaneous hypertensive rat model assessed as reduction in mean blood pressure at 10 mg/kg, po administered for 2 hrs; assay type: functional, organism-based
Procedure, shortened: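 Male SHRs were randomized, n = 6 per group. Compound was suspended in DMSO/oleic acid (1:4) and given by oral gavage; vehicle controls got the same volume of solvent. SBP and DBP were recorded in conscious animals by noninvasive tail-artery manometry. MBP = (SBP − DBP)/3 + DBP. Data are mean ± SEM, with p < 0.05 taken as significant.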

Row | IC50 [1] | Ki [1] | Structure (SMILES) | Activity [2]
1 | 4.32 nM | 3.13 nM | CCCCc1nc(Cl)c(C=O)n1Cc1ccc(-c2ccccc2-c2noc(=O)[nH]2)cc1 | –
2 | – | – | CCCCc1nc(Cl)c(CO)n1Cc1ccc(-c2ccccc2-c2nnn[nH]2)cc1 | Active
